SF1 activator: activates the human nuclear receptor SF-1 | CHO-K1 Gal4-SF-1 LBD luciferase reporter; % increase over DMSO SF-1-specific signal | AID 522 | 65,000 compounds, 1.9% hits | activation, % at 10 µM;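 active = activation above the mean activation of all tested compounds plus 3 SD, cut at about 50% in these data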
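Assay system: CHO-K1 cells co-transfected with Gal4 DBD–human SF-1 LBD, 5xGal4 luciferase reporter / Input: 4,000 cells per well / Incubation: 20 h compound exposure at 37 °C after 1 h cell settling / Detection: SteadyLite luciferase luminescence / Control set: DMSO negative control and −SF1 background wells / Replication: one test per compound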
ERa SRC1 pot: enhances coactivator binding to human estrogen receptor alpha. TR-FRET ERalpha-LBD/SRC-Cy5 coactivator binding, 2 h; 100 = basal binding, no effect. coactivator binding (% of control), % at 25.6 µM. 86,000 compounds, 1.3% hits. AID 639; in the data active = activity above about 200%;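 also: binding measured in presence of low estradiol as agonist stimulus; 0% = peptide alone without receptor and 100% = receptor with peptide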
RORA act: activators of human nuclear receptor RORA | CHO-K1 Gal4-RORA LBD luciferase reporter, luminescence; percent increase over mock-subtracted basal signal | 65,000 compounds, 1.5% hits | P35398 | activation, % at 10 µM | AID 560;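 active = activation above the mean of all tested compounds plus 3 SD, cut at about 49% in these data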;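 also: 0% = DMSO-treated RORA cells and 100% = added signal equal to DMSO minus mock-transfected cells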
ERa SRC1 inh: ER-alpha (human) coactivator binding inhibition; P03372; TR-FRET ER-alpha LBD / SRC-1 peptide, estradiol-bound; inhibition, % at 25.6 µM; 86,000 compounds, 1.7% hits; AID 629; in the data active = inhibition above about 50%;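 also: 0% = receptor plus peptide control and 100% = peptide only without receptor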
ERb coact inh: ER-beta (human) coactivator binding inhibition. 86,000 compounds, 1.3% hits. TR-FRET ER-beta LBD / SRC1-Cy5 peptide binding; receptor agonist-loaded with 1 µM estradiol. inhibition, % at 25.6 µM. Q92731;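 active = compounds whose percent inhibition of the receptor-coactivator binding signal exceeds about 50% in the single-dose screen, limit read from the data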;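 also: 0% = receptor plus peptide wells without compound and 100% = peptide-only wells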
BAP1 block: blocks human BAP1 ubiquitin-AMC hydrolysis | Q92560 | recombinant BAP1, Ub-AMC hydrolysis fluorescence kinetic; active compounds read low | calls only at 20 µM | 72,000 compounds, 0.48% hits | AID 436;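 active = activity remaining at or below 50% of control, provided the compound also passes the data quality filters; inactive = the rest, including low values that fail the filters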;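 also: 100% = DMSO wells rate and 0% = substrate alone blank rate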
Target sequence (Q92560 whole entry, looked up): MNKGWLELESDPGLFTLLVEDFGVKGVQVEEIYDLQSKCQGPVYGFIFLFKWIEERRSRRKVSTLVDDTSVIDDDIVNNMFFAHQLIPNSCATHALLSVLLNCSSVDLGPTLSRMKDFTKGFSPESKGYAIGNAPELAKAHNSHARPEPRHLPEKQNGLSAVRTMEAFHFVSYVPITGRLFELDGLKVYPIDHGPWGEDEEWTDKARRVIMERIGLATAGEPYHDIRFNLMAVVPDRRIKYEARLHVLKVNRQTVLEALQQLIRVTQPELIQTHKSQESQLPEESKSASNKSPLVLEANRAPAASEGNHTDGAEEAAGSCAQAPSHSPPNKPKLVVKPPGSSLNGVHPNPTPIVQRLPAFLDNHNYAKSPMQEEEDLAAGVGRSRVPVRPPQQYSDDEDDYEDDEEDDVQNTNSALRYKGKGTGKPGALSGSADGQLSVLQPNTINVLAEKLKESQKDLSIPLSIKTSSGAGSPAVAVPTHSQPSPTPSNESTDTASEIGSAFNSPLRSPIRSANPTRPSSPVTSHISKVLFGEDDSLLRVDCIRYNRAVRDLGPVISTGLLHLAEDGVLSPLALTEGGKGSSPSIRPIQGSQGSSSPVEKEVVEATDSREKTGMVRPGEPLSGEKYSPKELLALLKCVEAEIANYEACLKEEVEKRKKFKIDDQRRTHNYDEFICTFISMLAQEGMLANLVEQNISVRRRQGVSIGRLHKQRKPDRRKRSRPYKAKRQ
An asterisk follows results filed as active; i = inactive; · = no result shown; [ ] = another dose, or the depositor's remark. An excerpt weighted towards active compounds, which were near 5.1% of everything screened.

SMILES	SF1 activator	ERa SRC1 pot	RORA act	ERa SRC1 inh	ERb coact inh	BAP1 block
CCOc1ccccc1C(=O)N1CCN=C1SC	-5.8	90.0	-2.6	-2.0	86.9*	i
O=C(NCC1COc2ccccc2O1)c1ccccc1 (configuration not stated)	51.6*	·	70.3*	·	·	i
CCc1ccc2oc(-c3cccc(NC(=O)c4ccccc4F)c3)nc2c1	·	·	·	·	·	i
S=C(c1ccc(-c2cccc(Cl)c2)o1)N1CCOCC1	33.6	80.2	61.1*	-3.7	4.3	i
CC1=C(C(=O)OCCOc2ccccc2)C2(O)C(=O)c3ccccc3C2(O)N1 (configuration not stated)	·	·	·	·	·	i
COc1cc2ccccc2cc1C(=O)Nc1ccc2oc(-c3ccc(Br)cc3)nc2c1	·	·	·	·	·	i
Cn1c(-c2ccc(Br)o2)nc2ccccc21	75.8*	94.6	72.6*	-6.9	4.5	i
O=c1c2c3c(sc2nc2sc(C4CC4)nn12)CCCC3	37.3	234.2*	54.3*	11.3	12.4	i
OCCOCCNc1ncnc2c1cnn2-c1ccccc1	45.9	119.3	-4.8	-0.3	-1.1	i
S=C(Nc1ccc(N2CCOCC2)cc1)Nc1ccc2nc(-c3ccco3)c(-c3ccco3)nc2c1	·	13.8	·	68.2*[fluorescence artefact?]	89.3*[fluorescence artefact?]	·
CC(C)(C)C1CCc2c(sc(NC(=O)c3cc4n(n3)C(C(F)(F)F)CC(c3cccs3)N4)c2C#N)C1 (configuration not stated)	·	·	·	·	·	i
Oc1ccccc1-c1cc(-c2ccccc2Cl)[nH]n1	19.9	84.5	-6.6	14.2	0.1	i
COc1cc(NS(=O)(=O)c2ccc(NC(=O)c3ccc(OC)c(OC)c3)cc2)ncn1	·	·	·	·	·	i
O=C(Cc1ccc(S(=O)(=O)N2CCCC2)s1)N1CCOCC1	10.2	62.7	-0.6	28.3	44.9	i
COC(=O)C1C(=O)c2c([nH]c(C(=O)OC3CCCC3)c2C)CC1C (configuration not stated)	56.0*	98.2	49.4*	1.7	-9.5	i
N#Cc1cc2c(nc1SCC(=O)NCc1ccc3c(c1)OCO3)CCCCC2	-15.3	123.5	-27.7	13.7	6.6	i
Cc1cc(C(=O)CN2C(=O)c3ccccc3C2=O)c(C)n1C1CC1	55.6*	121.8	13.9	1.0	-7.6	i
CCCc1[nH]c(C(=S)SCC)cc1CC	·	·	·	·	·	i
CCC1(C)Cc2c(sc3c2c2ncnn2c2nnc(SCC(=O)NCc4ccco4)n32)CO1 (configuration not stated)	8.6	97.2	21.2	11.1	14.6	·
COc1ccc(C(=O)/C=C/Nc2cccc(C)n2)cc1OC	87.8*	98.4	13.3	-17.6	-14.3	i
Cc1cc(C(=O)OCC(=O)N2CCc3ccccc32)c(C)o1	53.6*	83.6	-2.2	-3.4	0.1	i
O=C(CSc1ncnc2c1oc1ccccc12)N1CCN(c2ccccc2)CC1	-6.6	136.2	13.9	22.2	11.4	i
Cc1csc2ncc(C(=O)Nc3ccccc3F)c(=O)n12	49.7*	137.2	39.6	29.0	21.1	i
Cc1cccnc1Nc1nc(-c2ccc(O)cc2O)cs1	51.4*	76.7	-9.7	15.6	39.9	i
CCOC(=O)Cn1c(=O)oc2cc(S(=O)(=O)N3CCN(c4ccccn4)CC3)ccc21	-14.3	244.9*[fluorescence artefact?]	16.9	30.6	33.0	i
SMILES	SF1 activator	ERa SRC1 pot	RORA act	ERa SRC1 inh	ERb coact inh	BAP1 block
CSc1nc(NCc2ccco2)c2c3c(sc2n1)CN(C)CC3	1.6	37.0	-10.5	29.6	43.4	·
Cc1cc(C)nc(SCC(=O)Nc2ccc(Cl)cn2)n1	·	·	·	·	·	i
COc1ccccc1NC(=O)CSc1nnc(-c2ccc(C)cc2)o1	56.6*	97.5	40.8	2.1	-3.2	i
COc1ccc(C(=O)Nc2cccc(C(F)(F)F)c2)cc1OC	·	·	·	·	·	i
CCOC(=O)c1cnc(-n2nc(C)cc2C)nc1NCc1ccc2c(c1)OCO2	-22.4	219.5*[fluorescence artefact?]	3.7	33.8	30.2	i
CCCC(=O)Nc1cccc(NC(=O)CN2CCN(c3ccccc3OC)CC2)c1	-4.9	125.6	-29.9	99.2*[fluorescence artefact?]	-1.4	i
O=C(Nc1nc(=O)c2ccccc2s1)c1ccc(F)cc1	·	188.4	·	48.6	52.3*[fluorescence artefact?]	·
CCCOC(=O)C1=C(C)NC2=C(C(=O)CC(c3ccccc3)C2)C1c1ccc(O)c(OCC)c1 (configuration not stated)	·	·	·	·	·	i

Screens as filed in PubChem.
